# Screening results: PubChem BioAssay, Broad Institute
# Many of the other results were omitted from the sample, so hits are more common in it than they were.
# A1 apoptosis 2: blocks A1, raising caspase activity; MEF A1-2A-BIM cells, caspase-Glo luminescence, 3 h; percent of clofoctol response, DMSO zero; caspase activation, % (concentration not given with the values); 24,000 tested, under 10 active; AID 2465; in the data active = caspase activation above about 5.9%
#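 Material: A1-2A-BIM-expressing MEF cells. Buffer or medium: RPMI-1640 plus 10% FBS. Incubation: cells settled overnight, compound exposure 3 h at 37 °C, 5% CO2. Signal: Caspase-Glo 3/7 luminescence, 1 h at room temperature.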
# INS-1E rescue: INS-1E beta cell protection from cytokine death; INS-1E cytokine-induced death, ATP luminescence, 48 h; normalised: neutral wells 0, positive control 100; protection from cytokine-induced ATP loss, % at 10 µM; hit rate 0.1% among 20,000; AID 488910;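 active = mean replicate protection from cytokine-induced ATP loss at least 50% and at least 75% of replicates each reaching 50%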
#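 Material: INS-1E rat cells; Quantity: 8000 cells/well; Buffer or medium: phenol-red-free RPMI with 5% fetal bovine serum; Probe or stimulus: cytokine cocktail of IFN-γ, TNF-α and IL-1β; Compound dosing: single test concentration per compound, delivered by pin transfer; Incubation: 48 h co-treatment, 10 min post-lysis read; Signal: CellTiter-Glo luminescence.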
# T cruzi intra: inhibitors of intracellular Trypanosoma cruzi; intracellular Trypanosoma cruzi in host cells, plate reader; activity score (inhibition), % at 5.01 µM; hit rate 4.9% among 22,000; AID 651903; in the data active = activity score above about 55%;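 note: parasites and compound incubated about four days before reading; 0% = median of neutral control wells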
# Starred values were filed as active, the others as inactive; · = not tested or not shown.
SMILES,A1 apoptosis 2,INS-1E rescue,T cruzi intra
Cc1ccc(S(=O)(=O)Nc2ccc3c(c2)C(=O)N([C@H](C)CO)C[C@H](C)[C@@H](CN(C)Cc2ccc(Cl)c(Cl)c2)O3)cc1,·,-7,9
O=C(CCCCC(=O)N/N=C/c1cccc(B(O)O)c1)NO,0,·,·
C[C@@H]1CN([C@@H](C)CO)C(=O)c2cccc(NC(=O)CCCCCC(=O)Nc3ccccc3N)c2O[C@H]1CN(C)Cc1ccc2c(c1)OCO2,0,25,59*
COC(=O)CCCCCCC(=O)N/N=C/c1ccc(-n2ccnc2)cc1,2,3,-13
CCO[C@@H]1OC(C(=O)N2CCOCC2)=C[C@H](c2ccc3c(c2)OCO3)[C@H]1CCCO,1,·,·
C[C@@H]1CCCCO[C@@H](CN(C)Cc2ccc(C(F)(F)F)cc2)[C@@H](C)CN([C@H](C)CO)C(=O)c2cc(NS(=O)(=O)c3ccc(F)cc3)ccc2O1,·,-63,64*
C[C@H](CO)N1C[C@H](C)[C@H](CN(C)Cc2ccc(C(=O)Nc3ccccc3N)cc2)Oc2ccc(NC(=O)Nc3ccc4c(c3)OCO4)cc2CC1=O,·,48,67*
COc1ccc(NC(=O)Nc2ccc3c(c2)C(=O)N([C@H](C)CO)C[C@H](C)[C@H](CN(C)Cc2ccc(C(=O)Nc4ccccc4N)cc2)O3)cc1,2,-9,17
COC(=O)c1cn(CC(=O)N2CCN(C)CC2)nn1,-1,·,·
C/C=C(C)\C=N\NC(=O)CCCCCCC(=O)Nc1ccccc1O,0,12,1
C[C@H](CO)N1C[C@H](C)[C@H](CN(C)Cc2ccc(C(F)(F)F)cc2)Oc2c(NC(=O)c3ccncc3)cccc2C1=O,0,-2,65*
COc1ccc(NC(=O)Nc2cccc3c2O[C@@H](CN(C)Cc2ccc(Oc4ccccc4)cc2)[C@@H](C)CN([C@@H](C)CO)C3=O)cc1,-1,-39,36
O=C(CCCCC(=O)N/N=C\c1ccc2c(c1)Cc1ccccc1-2)NO,·,94*,17
C[C@@H]1CN([C@H](C)CO)C(=O)c2cc(NC(=O)Nc3ccc(C(F)(F)F)cc3)ccc2O[C@@H]1CN(C)CC1CCCCC1,·,-7,48
O=C1O[C@H](c2ccccc2)[C@H](c2ccccc2)N2[C@H]1[C@@H](C(=O)N1CCCCCCC1)[C@]1(C(=O)Nc3ccccc31)[C@H]2c1ccc(O)cc1,-1,·,·
Cc1nnc(Sc2ccc(/C=N/NC(=O)CCCCC(=O)NO)o2)n1C,0,9,-2
Cc1ccc(S(=O)(=O)Nc2ccc3c(c2)C(=O)N([C@@H](C)CO)C[C@@H](C)[C@@H](CN(C)C(=O)Nc2ccc(C(F)(F)F)cc2)O3)cc1,1,-25,68*
O=C(CCCCCC(=O)Nc1ccccc1O)N/N=C/c1ccc(S(=O)(=O)O)o1,1,·,·
C[C@H](CO)N1C[C@H](C)[C@@H](CN(C)Cc2ccc(C(F)(F)F)cc2)Oc2ccc(NS(=O)(=O)c3ccc(Cl)cc3)cc2CC1=O,0,·,·
COc1ccc(CN(C)C[C@H]2Oc3ccc(NC(=O)Cc4cn(C)c5ccccc45)cc3CC(=O)N([C@@H](C)CO)C[C@@H]2C)cc1,0,-2,61*
Cc1ccc(S(=O)(=O)N(C)C[C@@H]2Oc3ccc(NC(=O)Nc4ccc(C(F)(F)F)cc4)cc3CC(=O)N([C@@H](C)CO)C[C@H]2C)cc1,-1,·,·
O=C(O)CCCCCCC(=O)N/N=C/c1ccc(Br)o1,0,10,-12
COc1ccc(CN(C)C[C@@H]2Oc3ccc(NS(=O)(=O)c4ccc(F)cc4)cc3CC(=O)N([C@H](C)CO)C[C@H]2C)cc1,·,-2,41
[N-]=[N+]=NCC(=O)N1CCN(c2ccccc2)CC1,1,·,·
COC(=O)CCCCCCC(=O)N/N=C/c1ccccc1[N+](=O)[O-],-2,9,-18
SMILES,A1 apoptosis 2,INS-1E rescue,T cruzi intra
C[C@H]1CN([C@@H](C)CO)C(=O)Cc2cc(NC(=O)Cc3ccccc3)ccc2O[C@@H]1CN(C)Cc1ccc(C(F)(F)F)cc1,0,-6,58*
O=C(CCCCCCC(=O)Nc1ccccc1O)N/N=C/c1ccncc1Br,1,2,6
C[C@@H]1CN([C@H](C)CO)C(=O)Cc2cc(NC(=O)C3CC3)ccc2O[C@H]1CN(C)S(C)(=O)=O,·,-5,-3
C[C@@H]1CN([C@@H](C)CO)C(=O)c2cccc(NC(=O)c3ccncc3)c2O[C@@H]1CN(C)Cc1ccccc1,·,-1,-18
COc1ccc(C#Cc2cnc3c(c2)C(=O)N([C@H](C)CO)C[C@H](C)[C@H](CN(C)S(=O)(=O)c2ccc(C)cc2)O3)cc1OC,0,·,34
O=C(O)CCCCCCC(=O)N/N=C/c1cc(O)ccc1Br,1,6,-20
COc1ccc(/C=N/NC(=O)c2ccccn2)cc1OC,-2,-9,-9
C[C@H](CO)N1C[C@H](C)[C@H](CN(C)Cc2ccc(C(=O)O)cc2)Oc2c(NC(=O)c3ccncc3)cccc2C1=O,-1,8,-27
C[C@H](CO)N1C[C@H](C)[C@H](CN(C)Cc2ccncc2)Oc2ncc(-c3cc4ccccc4o3)cc2C1=O,·,·,40
COc1ccc(NC(=O)O[C@H]2[C@H](OC(=O)Nc3ccccc3-c3ccccc3)[C@H](OC(=O)Nc3ccccc3-c3ccccc3)[C@@H](OC)O[C@@H]2CO)cc1,-2,·,·
Cc1ccc(S(=O)(=O)Nc2ccc3c(c2)CC(=O)N([C@@H](C)CO)C[C@@H](C)[C@@H](CN(C)Cc2ccc(Cl)c(Cl)c2)O3)cc1,1,-30,59*
CN(CCO)c1ccc(/C=N/NC(=O)CCCCCC(=O)NO)cc1,0,·,·
COC(=O)CCCCCCC(=O)N/N=C/[C@H](O)[C@@H](O)[C@H](O)[C@H](O)CO[C@H]1O[C@H](CO)[C@H](O)[C@H](O)[C@H]1O,1,-7,-12
C[C@H]1CN([C@@H](C)CO)C(=O)c2cccc(NC(=O)c3ccc(-c4nccs4)cc3)c2O[C@@H]1CN(C)Cc1ccc(C(=O)Nc2ccccc2N)cc1,·,25,75*
C[C@@H]1CN([C@@H](C)CO)C(=O)c2cccc(NC(=O)Nc3ccc(C(F)(F)F)cc3)c2O[C@@H]1CN(C)S(=O)(=O)c1ccc(Cl)cc1,0,-107,70*
COc1ccc(/C=N/NC(=O)CCCCCCC(=O)Nc2ccccc2O)cc1O,1,-3,3
Cc1ccc(S(=O)(=O)N(C)C[C@@H]2OCCCC[C@@H](C)Oc3ccc(NC(=O)Nc4ccc(C(F)(F)F)cc4)cc3C(=O)N([C@H](C)CO)C[C@@H]2C)cc1,·,-23,70*
O=C(N/N=C/c1cccc(Oc2ccccc2)c1)c1ccccc1O,-6,-9,-15
C[C@@H]1CN([C@H](C)CO)C(=O)Cc2cc(NC(=O)Nc3ccc4c(c3)OCO4)ccc2O[C@H]1CN(C)Cc1ccc(C(=O)Nc2ccccc2N)cc1,-1,·,·
C[C@@H]1CCCCO[C@@H](CN(C)Cc2ccc(C(F)(F)F)cc2)[C@@H](C)CN([C@H](C)CO)C(=O)c2cc(NC(=O)Nc3ccc(C(F)(F)F)cc3)ccc2O1,·,-2,72*
